Test results reported in ChEMBL document CHEMBL1156201, “2-MeS-beta,gamma-CCl2-ATP is a potent agent for reducing intraocular pressure” (J Med Chem, 2010).
The source made the active and inactive calls. The rule behind the calls is not given here.

Legend:
[1] = test system: Serum; test: Half life in human serum; assay type: ADME, cell-free
Summary of the method: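 Serum came from healthy volunteers' blood, held 12 h at 4 °C, centrifuged and stored at −80 °C. Nucleotide (4.5 μL of 40 mM stock) was incubated with 180 μL serum plus 540 μL RPMI-1640 at 37 °C for up to 24 h, sampled at 0.5–12 h intervals. Samples were heat-stopped at 80 °C, cleaned up by extraction and anion-exchange, then analysed by HPLC. Hydrolysis rate came from peak-area change over time.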

[2] = Association constant pKa of the compound; assay type: physicochemical
[3] = molecular target: P2Y purinoceptor 1 (Meleagris gallopavo, UniProt P49652); test: Agonist activity at turkey P2Y1 receptor expressed in human […] receptor assessed as induction of intracellular calcium mobilization; assay type: functional, cell-based
[4] = Chemical stability assessed as enzymatic stability at 100 uM after 20 mins in presence of human NTPDase1; assay type: physicochemical
Summary of the method: (§1)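 Crude extracts of COS-7 cells transiently transfected with the NTPDase. Extract preincubated 3 min at 37 °C in Tris-Ringer buffer, pH 7.4. Substrate added at 100 μM final; reaction stopped at 20 min with malachite green. Released Pi read at 630 nm. Activity of untransfected-cell extract subtracted.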

[5] = Chemical stability assessed as enzymatic stability at 100 uM after 20 mins in presence of human NTPDase2; assay type: physicochemical; summary of the method: as §1
[6] = Chemical stability assessed as enzymatic stability at 100 uM after 20 mins in presence of human NTPDase3; assay type: physicochemical; summary of the method: as §1
[7] = Chemical stability assessed as enzymatic stability at 100 uM after 20 mins in presence of human NTPDase8; assay type: physicochemical; summary of the method: as §1
[8] = Chemical stability assessed as enzymatic stability at 100 uM after 20 mins in presence of human NPP1; assay type: physicochemical
Summary of the method: (§2)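 Human NPP1 or NPP3 extract was preincubated 3 min at 37 °C in 1 mM CaCl2, 140 mM NaCl, 5 mM KCl, 50 mM Tris pH 8.5. Nucleotide was added at 100 μM final. After 20 min the reaction was quenched into ice-cold 1 M perchloric acid and neutralised with KOH. Degradation was read by reverse-phase HPLC (TBA/EDTA/phosphate, pH 7.0).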

[9] = Chemical stability assessed as enzymatic stability at 100 uM after 20 mins in presence of human NPP3; assay type: physicochemical; summary of the method: as §2
[10] = species on record: Oryctolagus cuniculus; test: Antihypertensive activity in New Zealand rabbit assessed as reduction in intraocular pressure at 100 uM after 8 hrs relative to control; assay type: functional
Summary of the method: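 Male New Zealand white rabbits (2.5 ± 0.5 kg). 100 μM, 10 μL applied unilaterally to the cornea; contralateral eye got the same volume of saline (0.9% NaCl). IOP read by rebound tonometer without anesthetic, twice before dosing, then followed up to 8 h. Blinded design. Mean ± SEM of 8–10 independent experiments.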

[11] = species on record: Oryctolagus cuniculus; test: Antihypertensive activity in New Zealand rabbit assessed as reduction in intraocular pressure at 1 nM to 100 uM after 8 hrs relative to control; assay type: functional, Eye
Summary of the method: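 Male New Zealand white rabbits (2.5 ± 0.5 kg). 10 μL of 1 nM–100 μM solution instilled unilaterally on the cornea; contralateral eye got saline (0.9% NaCl, vehicle). IOP read by rebound tonometer without anesthetic, twice before dosing. Maximal response at each dose was plotted against concentration and fitted for pD2; EC50 taken as antilog of −pD2. One dose per animal per day, washout ≥2 days. Experimenter blinded.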

[12] = Chemical stability assessed as half life of hydrolysis at pH 1.4; assay type: physicochemical; settings: buffer
Summary of the method: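 Analogue (1.5 mg) in 0.2 M HCl/KCl buffer (0.8 mL), adjusted to pH 1.4, held at 37 °C for 1–31 days. Sampled at 1–24 h intervals and analysed by reverse-phase HPLC. Half-life derived from peak integration over time.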

Sequence of P2Y purinoceptor 1 (P49652 whole entry): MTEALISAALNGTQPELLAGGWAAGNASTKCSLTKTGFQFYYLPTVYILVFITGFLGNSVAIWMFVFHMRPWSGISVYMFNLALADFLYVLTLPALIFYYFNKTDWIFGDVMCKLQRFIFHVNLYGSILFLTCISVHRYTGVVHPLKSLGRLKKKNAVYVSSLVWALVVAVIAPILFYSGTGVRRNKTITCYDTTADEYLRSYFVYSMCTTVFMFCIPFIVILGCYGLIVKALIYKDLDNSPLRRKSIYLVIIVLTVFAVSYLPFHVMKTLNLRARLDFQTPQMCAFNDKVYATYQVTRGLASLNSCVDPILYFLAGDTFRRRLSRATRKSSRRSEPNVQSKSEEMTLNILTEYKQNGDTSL

| SMILES | pKa [2] | EC50 ([3]; read-out: EC50) [nM] | Activity [4] [%] | Activity [5] [%] | Activity [7] [%] | Activity [8] [%] | Activity [9] [%] | Activity ([10]; Eye) | other results |
| --- | --- | --- | --- | --- | --- | --- | --- | --- | --- |
| CSc1nc(N)c2ncn([C@@H]3O[C@H](COP(=O)(O)OP(=O)(O)C(F)(F)P(=O)(O)O)[C@@H](O)[C@H]3O)c2n1 | 7 | 760 | 2.6 | 1.1 | 5.2 | 6.2 | 0.5 | inactive | t1/2 [1]: 12.4 h; Activity [6]: 2.6% |
| CSc1nc(N)c2ncn([C@@H]3O[C@H](COP(=O)(O)OP(=O)(O)C(Cl)(Cl)P(=O)(O)O)[C@@H](O)[C@H]3O)c2n1 | 7 | 9540 | 0.5 | 0.5 |  | 5.8 | 1.9 |  | Activity [10]: 32% |
| CSc1nc(N)c2ncn([C@@H]3O[C@H](COP(=O)(O)C(Cl)(Cl)P(=O)(O)O)[C@@H](O)[C@H]3O)c2n1 | 7 | 3100 |  | 1.7 |  | 3.3 | 1.8 | Active | pD2 [11]: 4.5 |
| CSc1nc(N)c2ncn([C@@H]3O[C@H](COP(=O)(O)C(F)(F)P(=O)(O)O)[C@@H](O)[C@H]3O)c2n1 | 7 | 980 | 1.3 | 2.4 | 0.1 | 3.9 |  | Active | pD2 [11]: 5.1 |
| BP(=O)(OC[C@H]1O[C@@H](n2cnc3c(N)ncnc32)[C@H](O)[C@@H]1O)OP(=O)(O)CP(=O)(O)O (stereo not given in full) | 8.4 |  |  |  |  |  |  |  | half-life [12]: 1140 min |
| BP(=O)(OC[C@H]1O[C@@H](n2cnc3c(N)nc(SC)nc32)[C@H](O)[C@@H]1O)OP(=O)(O)CP(=O)(O)O (stereo not given in full) | 8.4 |  |  |  |  |  |  |  | half-life [12]: 870 min |
| CSc1nc(N)c2ncn([C@@H]3O[C@H](COP(=O)(O)OP(=O)(O)CP(=O)(O)O)[C@@H](O)[C@H]3O)c2n1 |  |  |  |  |  |  |  |  | t1/2 [12]: 65 h; Activity [10]: 32%; pD2 [11]: 4.5 |
| BP(=O)(OC[C@H]1O[C@@H](n2cnc3c(N)nc(SC)nc32)[C@H](O)[C@@H]1O)OP(=O)(O)C(F)(F)P(=O)(O)O (stereo in doubt; 10A) | 7 |  | 1 | 1.8 | 1.7 | 4 | 10 |  | EC50 [3]: Not Active; Activity [6]: 4.4% |
| BP(=O)(OC[C@H]1O[C@@H](n2cnc3c(N)nc(SC)nc32)[C@H](O)[C@@H]1O)OP(=O)(O)C(F)(F)P(=O)(O)O (stereo in doubt; 10B) |  | 2130 | 0.4 | 0.9 |  | 3.4 | 3.2 |  |  |
| BP(=O)(OC[C@H]1O[C@@H](n2cnc3c(N)ncnc32)[C@H](O)[C@@H]1O)OP(=O)(O)C(Cl)(Cl)P(=O)(O)O (stereo in doubt; 11A) [listing 1 of 2 here] | 7 |  | 5.5 | 1.3 | 4.4 | 5.3 |  |  | EC50 [3]: Not Active; Activity [6]: 2.6% |
| BP(=O)(OC[C@H]1O[C@@H](n2cnc3c(N)ncnc32)[C@H](O)[C@@H]1O)OP(=O)(O)C(Cl)(Cl)P(=O)(O)O (stereo in doubt; 11A) [listing 2 of 2 here] |  |  |  |  |  |  |  | inactive |  |
| BP(=O)(OC[C@H]1O[C@@H](n2cnc3c(N)ncnc32)[C@H](O)[C@@H]1O)OP(=O)(O)C(Cl)(Cl)P(=O)(O)O (stereo in doubt; 11B) [listing 1 of 2 here] |  |  | 3.2 | 1.4 | 4 | 3.3 |  |  | EC50 [3]: Not Active; Activity [6]: 3.1% |
| BP(=O)(OC[C@H]1O[C@@H](n2cnc3c(N)ncnc32)[C@H](O)[C@@H]1O)OP(=O)(O)C(Cl)(Cl)P(=O)(O)O (stereo in doubt; 11B) [listing 2 of 2 here] |  |  |  |  |  |  |  | Active |  |
| BP(=O)(OC[C@H]1O[C@@H](n2cnc3c(N)nc(SC)nc32)[C@H](O)[C@@H]1O)OP(=O)(O)C(Cl)(Cl)P(=O)(O)O (stereo in doubt; 12A) [listing 1 of 2 here] | 7 | 570 | 0.7 | 1.5 |  | 0.7 | 5 |  | Activity [6]: 0.3% |
| BP(=O)(OC[C@H]1O[C@@H](n2cnc3c(N)nc(SC)nc32)[C@H](O)[C@@H]1O)OP(=O)(O)C(Cl)(Cl)P(=O)(O)O (stereo in doubt; 12A) [listing 2 of 2 here] |  |  |  |  |  |  |  | Active |  |
| BP(=O)(OC[C@H]1O[C@@H](n2cnc3c(N)nc(SC)nc32)[C@H](O)[C@@H]1O)OP(=O)(O)C(Cl)(Cl)P(=O)(O)O (stereo in doubt; 12B) [listing 1 of 2 here] |  | 1200 |  |  | 1.8 | 4 |  |  |  |
| BP(=O)(OC[C@H]1O[C@@H](n2cnc3c(N)nc(SC)nc32)[C@H](O)[C@@H]1O)OP(=O)(O)C(Cl)(Cl)P(=O)(O)O (stereo in doubt; 12B) [listing 2 of 2 here] |  |  |  |  |  |  |  | Active |  |
| Nc1ncnc2c1ncn2[C@@H]1O[C@H](COP(=O)(O)OP(=O)(O)OP(=O)(O)O)[C@@H](O)[C@H]1O [ADENOSINE TRIPHOSPHATE] |  |  |  |  |  |  |  |  | t1/2 [1]: 4.9 h |
